Screening results from PubChem.
Compounds with a hit are over-represented: about 2.2% of the library has one in this group of screens.
CSN inh = inhibitors of human CSN-mediated cullin deneddylation. Purified CSN, SCF-Nedd8-OG deneddylation, fluorescence polarization. inhibition, % at 12.5 µM. 360,000 compounds, 0.38% hits. AID 651999;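 active = pattern-corrected inhibition above about 35%, with an unprinted fluorescence ratio check between 0.5 and 1.5, limit read from the data, passing the limit was not always enough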;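 note: 0% = enzyme with substrate and 100% = substrate without enzyme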
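Assay system: Purified human Csn5 enzyme expressed in HEK293T cells | Amount: Enzyme 0.24 nM | Measured by: Fluorescence polarization readout | Medium: Tris/NaCl/DTT buffer, pH 7.5 | Compound dosing: One concentration, 12.5 µM, 0.25% DMSO | Times: 90 min incubation of compound, enzyme and substrate at room temperature | Control set: no-enzyme wells high, enzyme-with-substrate wells low | Read-out: % inhibition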
Myeloid diff MLP = myeloid differentiation induction; calls only at 10 µM; AID 624256; 360,000 compounds, 1% hits; ER-HoxA9 myeloid progenitors, lysozyme-GFP differentiation, flow cytometry;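 active = normalized GFP-positive differentiation at or above the plate's own cutoff, the solvent-only control mean plus 3 SD; inconclusive = no clear call, values can overlap the other calls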;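 note: cells exposed to compound for four days before flow analysis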
HNF4A DNA FP = change in binding of human HNF4 alpha to DNA | P41235 | HNF4a-FITC DNA binding, fluorescence polarization, 1 h | activity change, % at 10 µM | 360,000 compounds, 0.3% hits | AID 1224865; in the data active = activity change above about 30%, passing the limit was not always enough
Target sequence (P41235 whole entry, looked up): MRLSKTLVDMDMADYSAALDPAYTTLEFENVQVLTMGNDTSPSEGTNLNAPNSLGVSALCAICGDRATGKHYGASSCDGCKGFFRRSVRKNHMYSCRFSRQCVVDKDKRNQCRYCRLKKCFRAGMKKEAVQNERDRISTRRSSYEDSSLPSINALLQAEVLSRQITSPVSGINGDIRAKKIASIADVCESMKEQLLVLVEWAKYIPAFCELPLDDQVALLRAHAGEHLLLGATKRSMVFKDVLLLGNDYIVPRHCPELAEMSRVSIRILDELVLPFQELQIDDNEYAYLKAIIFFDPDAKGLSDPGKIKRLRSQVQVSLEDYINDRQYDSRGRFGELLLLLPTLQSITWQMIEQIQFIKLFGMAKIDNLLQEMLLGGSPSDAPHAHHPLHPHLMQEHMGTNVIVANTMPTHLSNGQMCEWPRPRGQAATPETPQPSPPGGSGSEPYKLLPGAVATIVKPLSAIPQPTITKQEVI
Granule exo inh = blocks lytic granule exocytosis. TALL-104 LAMP-1 surface exposure, flow cytometry; cells stimulated with thapsigargin and PMA. inhibition, % at 10 µM. 360,000 compounds, 0.66% hits;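 active = inhibition above about 55%, limit read from the data; inconclusive = no clear call, values can overlap the other calls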
Myeloid diff CP1 = myeloid differentiation induction; shares compounds with Myeloid diff MLP; ER-HoxA9 myeloid progenitors, GFP/Mac1 double-positive flow; AID 651706; calls only; 2,300 compounds, 2% hits;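 active = share of green or green-and-red cells above 9 and 9% in run 1 or 4 and 3% in run 2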
GFP autofluor = flagged as fluorescent in myeloid differentiation counter-screen | AID 651707 | shares compounds with Myeloid diff MLP | 2,300 compounds, 7.4% hits | fluorescence response, % (no concentration beside the values) | ER-HoxA9 myeloid progenitors, no estrogen, GFP autofluorescence flow cytometry; vehicle wells 0%, positive control 100%;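 active = over 5% cells positive for green fluorescent reporter, or over 2% positive for both it and APC stain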;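 note: range taken on the double positive population between DMSO and positive control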
* hit, by the source's call.

O=C(Nc1cccnc1)C1Cc2c(-c3ccccc3Oc3ccccc3)ccnc2O1 (centres undefined) was read as CSN inh 1, Myeloid diff MLP inactive, HNF4A DNA FP -2 and Granule exo inh 0.
For O=C(O)c1ccccc1N/N=C/c1c(Sc2nnnn2-c2ccccc2)nc2ccccn2c1=O the results were CSN inh 97*, Myeloid diff MLP active, HNF4A DNA FP 96*, Granule exo inh 12, Myeloid diff CP1 active and GFP autofluor 2.
`COc1cc(NC(=O)CCCNC(=O)Cn2cnc3sc4c(c3c2=O)CCCC4)cc(OC)c1OC` gave CSN inh -4, Myeloid diff MLP inconclusive, HNF4A DNA FP 0 and Granule exo inh -3.
For CN1CCN(S(=O)(=O)c2ccc3ccccc3c2)CC1 the results were CSN inh -2, Myeloid diff MLP inactive, HNF4A DNA FP 0 and Granule exo inh -1.
Screening CC(C)c1cccc(-c2ccc3c(c2)S(=O)(=O)c2cccc(C(=O)NC4CCCC4)c2C3=O)c1 returned CSN inh -2, Myeloid diff MLP inactive, HNF4A DNA FP -3 and Granule exo inh 6.
COc1ccc(C(=O)O)cc1S(=O)(=O)N1CCN(Cc2ccc3c(c2)OCO3)CC1 was read as CSN inh 3, Myeloid diff MLP inactive, HNF4A DNA FP -3, Granule exo inh -1, Myeloid diff CP1 inactive and GFP autofluor 0.
O=[N+]([O-])c1ccc(C[n+]2cccc3c4ccccc4ccc32)cc1 was read as CSN inh -2, Myeloid diff MLP inactive, HNF4A DNA FP 0, Granule exo inh -1, Myeloid diff CP1 active and GFP autofluor 0.
`COc1ccc(C2N(c3ccc(C)cc3)CCN2c2ccc(C)cc2)cc1O` gave CSN inh 0, Myeloid diff MLP inactive, HNF4A DNA FP 1, Granule exo inh -3, Myeloid diff CP1 inactive and GFP autofluor 0.
For O=C(CN1CCN(S(=O)(=O)c2cccc(Cl)c2)CC1)NCC1(N2CCOCC2)CCCCC1 the results were CSN inh 0, Myeloid diff MLP inactive, HNF4A DNA FP 2 and Granule exo inh -3.
Cc1oc(C(=O)O)cc1CSc1nnc(-c2ccccc2)n1C was read as CSN inh -5, Myeloid diff MLP inactive, HNF4A DNA FP 1, Granule exo inh -1, Myeloid diff CP1 inactive and GFP autofluor 1.
`COc1cccc(-c2sc3ccc(OC)cc3c2-c2ccc(OCCN3CCCC3)cc2)c1` gave CSN inh -2, Myeloid diff MLP inactive, HNF4A DNA FP 0 and Granule exo inh 27.
`CC1Cc2c([nH]c(=O)n(-c3ccccc3)c2=O)O1` (centres undefined) gave CSN inh 0, Myeloid diff MLP inactive, HNF4A DNA FP 0, Granule exo inh -2, Myeloid diff CP1 inactive and GFP autofluor 0.
CC(=O)c1cccc(NC(=O)COc2cc(C)on2)c1 was read as CSN inh 0, Myeloid diff MLP inactive, HNF4A DNA FP 4 and Granule exo inh 0.
For CC(=O)C[C@@H](O)CC(=O)[C@@H]1OC(=O)CCCCCCCCc2ccccc21 the results were CSN inh 4, Myeloid diff MLP inactive, HNF4A DNA FP -2 and Granule exo inh 8.
For Cc1ccccc1S(=O)(=O)c1cc2ccccc2nc1N the results were CSN inh -14, Myeloid diff MLP inactive, HNF4A DNA FP 0, Granule exo inh -12, Myeloid diff CP1 inactive and GFP autofluor 0.
`COc1ccc(S(=O)(=O)N2CCN(CCOc3ccccc3Cl)CC2)cc1OC` gave CSN inh -2, Myeloid diff MLP inactive, HNF4A DNA FP 0, Granule exo inh 0, Myeloid diff CP1 inactive and GFP autofluor 0.
Screening O=C1CC(N2CCN(Cc3ccccc3)CC2)C(=O)N1 (centres undefined) returned CSN inh -1, Myeloid diff MLP inactive, HNF4A DNA FP 3 and Granule exo inh 3.
Screening CCN1CCN(CC(=O)Nc2ccc(S(=O)(=O)N3C(C)CCCC3C)cc2)CC1 (centres undefined) returned CSN inh 4, Myeloid diff MLP inactive, HNF4A DNA FP 1, Granule exo inh -13, Myeloid diff CP1 inactive and GFP autofluor 0.
CC(C)(C)OC(=O)N(CCc1ccccc1)Cc1ccccc1OCc1cccc(NC(=O)C2CC2)c1 was read as CSN inh 5, Myeloid diff MLP active, HNF4A DNA FP 1, Granule exo inh -5, Myeloid diff CP1 inactive and GFP autofluor 0.
`Cc1c(C(=O)N2CCN(C(c3ccccc3)c3ccccc3)CC2)oc2ccccc12` gave CSN inh -6, Myeloid diff MLP inactive, HNF4A DNA FP 1 and Granule exo inh 3.
For CCCn1ncc(CN2CCC(C(=O)Nc3cccc(-c4cccc(F)c4)c3)CC2)c1C the results were CSN inh -4, Myeloid diff MLP active, HNF4A DNA FP 1, Granule exo inh 22, Myeloid diff CP1 inactive and GFP autofluor 0.
CS(=O)(=O)N(Cc1ccc(Cl)cc1)c1ccc(C(=O)NCCSc2ccccn2)cc1 was read as CSN inh -1, Myeloid diff MLP active, HNF4A DNA FP 2, Granule exo inh 16, Myeloid diff CP1 inactive and GFP autofluor 4.
For Nc1ccc(C#Cc2ccc3c(=O)c4ccccc4oc3c2)cc1 the results were CSN inh 2, Myeloid diff MLP inactive, HNF4A DNA FP 9, Granule exo inh 9, Myeloid diff CP1 active and GFP autofluor 0.
Screening COCC(C)NCc1cccc(OC)c1OC (centres undefined) returned CSN inh 1, Myeloid diff MLP inactive, HNF4A DNA FP -4, Granule exo inh 0, Myeloid diff CP1 inactive and GFP autofluor 0.
Screening Cc1ccc2cccc(NC(=S)NC(=O)c3ccccc3)c2n1 returned CSN inh 0, Myeloid diff MLP inactive, HNF4A DNA FP -1, Granule exo inh 4, Myeloid diff CP1 inactive and GFP autofluor 1.
For COc1ccccc1CNc1nc(NCc2ccccc2OC)c2sccc2n1 the results were CSN inh 0, Myeloid diff MLP inactive, HNF4A DNA FP 1 and Granule exo inh -2.
For Cc1cc(C)cc(OCc2nc(-c3cccnc3)no2)c1 the results were CSN inh 1, Myeloid diff MLP active, HNF4A DNA FP 4, Granule exo inh -4, Myeloid diff CP1 inactive and GFP autofluor 0.
Cc1cccc(NC(=O)c2ccco2)c1C was read as CSN inh 2, Myeloid diff MLP inactive, HNF4A DNA FP -1, Granule exo inh -10, Myeloid diff CP1 inactive and GFP autofluor 0.
